Compound activity (PubChem BioAssay)
The list is not random: actives were taken first. Their share in the collection is about 2.7%.
MC4R antagonist: MC4R antagonists of cAMP signaling, primary screen, cell-based, TR-FRET, antagonist arm of biased-ligand search; Melanocortin receptor 4 (Homo sapiens), P32245; MC4R-expressing cells, MTII-stimulated cAMP, LANCE TR-FRET; inhibition, % at 6.5 µM; actives 0.48% (n = 360,000); AID 540295, 2011;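 active means inhibition above its plate's cutoff, the mean of tested wells on that plate plus 3 SD, cut at about 29% in these data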;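 further: 0% = Melanotan II alone and 100% = Melanotan II plus saturating MCL0020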
Target sequence (P32245 whole entry, looked up): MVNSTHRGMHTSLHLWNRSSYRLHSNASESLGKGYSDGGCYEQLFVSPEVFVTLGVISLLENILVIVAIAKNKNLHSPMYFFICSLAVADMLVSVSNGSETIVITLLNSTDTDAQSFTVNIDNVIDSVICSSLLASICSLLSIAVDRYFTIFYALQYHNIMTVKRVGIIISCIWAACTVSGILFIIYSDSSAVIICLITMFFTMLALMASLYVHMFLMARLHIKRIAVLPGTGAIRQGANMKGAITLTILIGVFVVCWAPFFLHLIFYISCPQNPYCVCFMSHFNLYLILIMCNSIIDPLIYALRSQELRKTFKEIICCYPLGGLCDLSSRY
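Assay system: U2OS cells stably expressing human melanocortin 4 receptor (MC4R) / Dosing: 6.5 µM / Timing: compound 30 min, challenge 1 h, detection 1 h / Measured by: Eu-cAMP/anti-cAMP TR-FRET, emission 671 nm / Replicates: singlicate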
Lipid droplet: inhibitors of hepatocyte lipid droplet formation, primary screen, imaging, high-throughput imaging, BODIPY stain. AML12 mouse hepatocytes, oleate lipid droplets. inhibition, % at 6.5 µM. actives 0.4% (n = 240,000). AID 1656, 2009;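 active means lipid droplet intensity inhibited by at least 50%, with more than 500 cells counted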
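Assay system: AML12 mouse liver cells | Compound dosing: One dose, 6.5 µM compound | Read-out basis: Droplet intensity reduction, % inhibition | Measured by: Fluorescence imaging, 20x objective, two fields per well | Schedule: Overnight treatment with compound plus oleate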
MC4R barr agon: MC4R agonists recruiting beta-arrestin, primary screen, cell-based, luminescence, agonist arm of biased-ligand search | Melanocortin receptor 4 (Homo sapiens), P32245 | U2OS MC4R beta-arrestin complementation; percent of melanotan II response, DMSO zero | activation, % at 8.9 µM | actives 0.98% (n = 360,000) | AID 540308, 2011;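 active means activation above a per-plate cutoff, the mean activation of sample wells on that plate plus 3 SD, cut at about 8% in these data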
NTR1 ag: agonists of human NTR1, primary screen, imaging, U2OS cells, beta-arrestin-GFP, high content; Neurotensin receptor type 1 (Homo sapiens), P30989; NTR1-U2OS beta-arrestin-GFP spot imaging, agonist mode; activation, % at 20 µM; actives 0.17% (n = 330,000); AID 493036, 2011;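 active means activation at or above 40% of the spot to cytoplasm intensity ratio, with at least 20 cells analyzed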;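 further: 0% = DMSO without peptide and 100% = 100 nM NTR1 peptide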
PREPL inh: PREPL enzyme inhibitors, primary screen, biochemical, fluorescence polarization | inhibition, % at 5.96 µM | AID 2751, 2010 | Prolyl endopeptidase-like (Homo sapiens), Q4J6C6 | recombinant PREPL, fluorescence polarization activity-based probe | actives 0.68% (n = 320,000); in the data active means inhibition above about 43%;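 further: 0% = enzyme with DMSO and 100% = wells lacking enzyme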
m5-HT2A agonist: mouse Htr2a agonists via beta-arrestin recruitment, primary screen, cell-based, luminescence; AID 624169, 2012; actives 0.66% (n = 360,000); 5-hydroxytryptamine receptor 2A (Mus musculus), P35363; activation, % at 7.6 µM; CHO-K1 mHTR2A beta-arrestin complementation; percent of 30 µM serotonin response;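 active means activation above a run cutoff, the mean activation of all tested compounds plus 3 SD, cut at about 14% in these data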;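 further: 0% = plate median of compound wells and 100% = 30 µM serotonin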
MC4R barr conf: MC4R beta-arrestin agonists, retest, confirmation, cell-based, luminescence, U2OS; U2OS MC4R beta-arrestin recruitment; scaled DMSO 0%, Melanotan II 100%; activation, % at 8.9 µM; actives 31% (n = 2,400); AID 602192, 2012; shares compounds with MC4R barr agon;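 active means mean activation across replicates above the hit cutoff set in the earlier primary screen, cut at about 8% in these data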
MOR DOR agonist: agonists of MOR-DOR heterodimerization, counter-screen for MC4R biased agonist project, cell-based, luminescence | shares compounds with MC4R barr agon | U2OS PathHunter beta-arrestin, beta-gal luminescence; percent of deltorphin B response, DMSO zero | activation, % at 9.2 µM | actives 5.8% (n = 2,400) | AID 602194, 2012;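 active means mean activation across replicates exceeds the hit threshold derived in the earlier primary screen, cut at about 18% in these data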;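 further: 100% = deltorphin B at 0.9 µM final and 0% = DMSO alone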
* hit, by the source's call.

Screening CC(NC(=S)Nc1ccc(F)cc1)C(c1cccs1)N1CCOCC1 (stereo unspecified) returned MC4R antagonist 9.3, Lipid droplet -26.1, MC4R barr agon 0.5, NTR1 ag 3.6, PREPL inh 6.5 and m5-HT2A agonist 9.3.
`COc1ccc(-c2nsc(SCC(=O)Nc3ccc4c(c3)OCO4)n2)cc1` gave MC4R antagonist 11.5, Lipid droplet -5.8, MC4R barr agon 12.4*, NTR1 ag 8.0, PREPL inh 4.8, m5-HT2A agonist 2.8, MC4R barr conf 2.6 and MOR DOR agonist 5.7.
CC(=O)Nc1cc(-c2ccc(S(C)(=O)=O)cc2)cn2c(-c3ccc(F)c(Cl)c3)cnc12 was read as MC4R antagonist 11.5, MC4R barr agon 19.5*, m5-HT2A agonist 6.3, MC4R barr conf 16.9* and MOR DOR agonist 3.6.
Screening O=C(CCN1CCCO1)N1CCCC(Nc2cccc(F)c2)C1 (stereo unspecified) returned MC4R antagonist -2.1, MC4R barr agon -1.3 and m5-HT2A agonist 4.0.
`NC(=O)c1ccsc1NC(=O)c1ccc(S(=O)(=O)N2CCCC2)cc1` gave MC4R antagonist 3.5, Lipid droplet -6.5, MC4R barr agon 0.2, NTR1 ag -1.7, PREPL inh 14.2 and m5-HT2A agonist -1.9.
Screening Cc1nc2c3ccccc3nc(SCC(=O)c3ccc(Cl)cc3)n2n1 returned MC4R antagonist -1.2, Lipid droplet -2.1, MC4R barr agon 10.7*, NTR1 ag 17.2, PREPL inh 0.5, m5-HT2A agonist 8.0, MC4R barr conf 14.0* and MOR DOR agonist 4.5.
`Cc1noc(C(F)(F)F)c1C(=O)NNC(=O)c1ccccc1` gave MC4R antagonist 1.9, Lipid droplet -5.5, MC4R barr agon -2.0, NTR1 ag 1.0, PREPL inh 7.7 and m5-HT2A agonist -0.6.
For COc1cc2c(cc1NC(=O)c1cccc([N+](=O)[O-])c1)oc1ccccc12 the results were MC4R antagonist -23.1, Lipid droplet 2.8, MC4R barr agon 22.2*, NTR1 ag 6.3, PREPL inh 15.3, m5-HT2A agonist 0.4, MC4R barr conf 30.5* and MOR DOR agonist 47.2*.
`COc1ccc(NC(=O)c2cncc(Br)c2)cc1S(=O)(=O)N1CCCCC1` gave MC4R antagonist 3.1, Lipid droplet -1.8, MC4R barr agon -2.7, NTR1 ag -0.1, PREPL inh -0.6 and m5-HT2A agonist -4.0.
Screening N#C/C(=C\c1cn(CCOc2ccccc2)c2ccccc12)C(=O)NCc1ccco1 returned MC4R antagonist 19.8, MC4R barr agon 21.4*, NTR1 ag 9.8, PREPL inh -13.8, m5-HT2A agonist 2.3, MC4R barr conf 34.8* and MOR DOR agonist 8.9.
Cc1ccc(Cl)cc1N1CCN(C(=O)CNC(=O)c2ccc(Br)o2)CC1 was read as MC4R antagonist 18.4, MC4R barr agon -0.4, NTR1 ag 1.2, PREPL inh 5.5 and m5-HT2A agonist 6.9.
